# Paper PMC7116037 (Structure (London, England : 1993), 2020)
# Where a SMILES comes first, the peptide text is derived from it. [ ]: non-standard residue; d: D form. pT = C[C@@H](OP(=O)(O)O)[C@H](N)C(=O)O; pS = N[C@@H](COP(=O)(O)O)C(=O)O
# Experiments:
# [1] = tested on: truncated version of βarr2; assay: HDX-MS profile of truncated βarr2 upon co-incubation with C7pp; design: species or system Rattus norvegicus; conditions: truncated βarr2 lacking residues 357–410; data not shown
# βarr2 = assay: HDX-MS profile of βarr2 upon C7pp binding; design: species or system Rattus norvegicus; conditions: 100 μM βarr2, 500 μM peptide, 1 h at room temperature
# rat βarr2 = rat βarr2 (Rattus norvegicus, UniProt P29067); assay: Isothermal titration calorimetry of C7pp binding to full-length βarr2; conditions: 298 K, 20 mM Tris-HCl pH 8.0, 200 mM NaCl
# In short: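 Rat βarr2 (1–410 WT), expressed in E. coli BL21(DE3)pLysS, in 20 mM Tris-HCl pH 8.0, 200 mM NaCl at 100 μM or 30 μM in the cell, degassed at 295 K. Titration at 298 K: 2.5 μL of C7pp ([…] syringe solution) injected every 200 s with gentle stirring. Binding constant and stoichiometry fitted from the titration curve; n = 3 independent experiments.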
# [2] = biological target: Rattus norvegicus wild-type β-arrestin 2 (βarr2 1-410) (Rattus norvegicus) (UniProt P29067); assay: ITC
# Rattus norvegicus wild-type β-arrestin 2 (βarr2 1-410) (Rattus norvegicus), sequence (P29067 whole entry, the tested form may be a part): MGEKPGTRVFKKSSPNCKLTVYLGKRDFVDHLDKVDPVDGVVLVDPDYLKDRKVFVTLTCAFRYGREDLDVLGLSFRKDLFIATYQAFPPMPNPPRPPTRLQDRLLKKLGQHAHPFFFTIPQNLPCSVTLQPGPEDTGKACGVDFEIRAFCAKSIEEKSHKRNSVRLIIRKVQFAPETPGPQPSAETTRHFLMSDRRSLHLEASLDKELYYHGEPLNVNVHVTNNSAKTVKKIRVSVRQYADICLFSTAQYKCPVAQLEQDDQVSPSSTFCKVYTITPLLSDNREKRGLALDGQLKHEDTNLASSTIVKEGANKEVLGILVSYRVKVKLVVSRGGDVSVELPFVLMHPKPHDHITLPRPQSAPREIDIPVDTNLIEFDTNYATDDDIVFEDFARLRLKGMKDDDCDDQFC
# rat βarr2, sequence (P29067 whole entry): as the sequence (P29067 whole entry, the tested form may be a part) above
binding behaviour (ITC) (rat βarr2),Kd [2] [µM],Compound,HDX profile of truncated βarr2 upon co-incubation [1],HDX-MS: helix formation in the finger loop (βarr2)
monophasic binding with βarr2,–,CC[C@H](C)[C@H](N)C(=O)N[C@@H](Cc1ccccc1)C(=O)N[C@@H](CCCCN)C(=O)N[C@@H](Cc1ccc(O)cc1)C(=O)N[C@@H](COP(=O)(O)O)C(=O)N[C@@H](C)C(=O)N[C@@H](CCCCN)C(=O)N[C@H](C(=O)NCC(=O)N[C@@H](CC(C)C)C(=O)N[C@H](C(=O)N[C@@H](CCCCN)C(=O)N[C@@H](CC(C)C)C(=O)N[C@H](C(=O)N[C@@H](CC(=O)O)C(=O)O)[C@@H](C)CC)[C@@H](C)OP(=O)(O)O)[C@@H](C)OP(=O)(O)O [C7pp] (H-IFKY[pS]AK[pT]GL[pT]KLID-OH; N-terminus and C-terminus assumed),did not change upon co-incubation with C7pp,did not indicate a helix formation in the finger loop
–,3.08,CXCR7 phosphopeptide (C7pp),–,–
